Beta cell apopt: inhibitors of cytokine-induced beta cell apoptosis, primary screen, luminescence. INS-1E cytokine-induced death, ATP luminescence, 48 h; percent of positive-control rescue, neutral wells zero. 0.8% of 300,000 active. AID 435005, 2010. protection from apoptosis, % (no concentration beside the values);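 active = Every replicate reaches about 75%, or at least half do and their mean reaches it too, limit read from the data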;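 note: 0% = cytokine-treated negative control wells and 100% = positive control rescue; higher means more ATP so stronger rescue from cytokine killing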
Calb FLC: C. albicans growth inhibition with fluconazole, primary screen, CaCi-2 strain, Alamar Blue fluorescence. C. albicans CaCi-2 (fluconazole-resistant clinical isolate) + fluconazole, 48 h. growth inhibition, % (test concentration not listed). 0.57% of 300,000 active;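 active = growth inhibition above about 58% in most replicates, limit read from the data, passing the limit was not always enough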;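 note: all wells also contain fluconazole at 8 µg/ml as a sub-toxic cotreatment; 0% = median of DMSO wells and 100% = median of geldanamycin control wells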
NALP3 yeast inh: NALP3 inflammasome inhibitors in reconstituted yeast, primary screen, luminescence, uHTS; Yeast reconstituted NLRP3/ASC/caspase-1, beta-gal luminescence, 24 h; inhibition, % at 10 µM; 0.39% of 330,000 active; AID 2825, 2010;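 active = inhibition of 50% or more; inactive = inhibition below 50%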;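 note: plate controls were induced DMSO wells for no effect and uninduced yeast grown without galactose for full effect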
Mdm2-MdmX inh: inhibitors of human Mdm2-MdmX association, primary screen, cell-based, luminescence, split luciferase, SaOS-2, uHTS; 3% of 330,000 active; inhibition, % at 8 µM; Protein Mdm4 (Homo sapiens) + E3 ubiquitin-protein ligase Mdm2 (Homo sapiens), …; AID 485346, 2010; SaOS-2 split-luciferase Mdm2/MdmX complementation;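 active = inhibition of at least 50% at 8 µM in the primary screen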
Target sequence (O15151 whole entry, looked up): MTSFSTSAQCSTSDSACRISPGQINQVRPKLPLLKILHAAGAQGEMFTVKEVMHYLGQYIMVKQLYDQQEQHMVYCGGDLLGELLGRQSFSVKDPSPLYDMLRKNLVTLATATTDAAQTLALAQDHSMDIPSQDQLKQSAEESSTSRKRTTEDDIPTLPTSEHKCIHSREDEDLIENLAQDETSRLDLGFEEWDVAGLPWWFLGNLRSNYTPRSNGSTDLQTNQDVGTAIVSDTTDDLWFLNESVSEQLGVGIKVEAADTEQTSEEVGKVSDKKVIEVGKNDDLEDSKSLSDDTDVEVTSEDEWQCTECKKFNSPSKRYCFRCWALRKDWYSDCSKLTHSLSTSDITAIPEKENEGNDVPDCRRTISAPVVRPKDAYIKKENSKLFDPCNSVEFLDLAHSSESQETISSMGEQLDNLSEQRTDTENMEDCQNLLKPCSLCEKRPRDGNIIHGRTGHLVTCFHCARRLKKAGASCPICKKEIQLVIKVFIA
Target sequence (Q00987 whole entry, looked up): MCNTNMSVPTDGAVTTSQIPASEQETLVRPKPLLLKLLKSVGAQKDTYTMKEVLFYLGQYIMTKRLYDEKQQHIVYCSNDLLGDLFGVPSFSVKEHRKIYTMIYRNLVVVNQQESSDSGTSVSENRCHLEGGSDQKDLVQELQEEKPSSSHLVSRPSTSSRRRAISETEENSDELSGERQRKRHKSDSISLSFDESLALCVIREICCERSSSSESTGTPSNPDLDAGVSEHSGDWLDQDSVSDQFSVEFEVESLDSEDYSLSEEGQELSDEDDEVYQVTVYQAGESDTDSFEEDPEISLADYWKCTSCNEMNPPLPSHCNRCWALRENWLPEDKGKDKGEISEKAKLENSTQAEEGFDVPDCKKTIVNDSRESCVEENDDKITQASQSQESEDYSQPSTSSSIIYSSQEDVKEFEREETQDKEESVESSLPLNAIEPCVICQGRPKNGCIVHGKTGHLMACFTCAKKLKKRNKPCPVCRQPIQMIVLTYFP
T cruzi repl: inhibitors of intracellular T. cruzi growth, primary screen, luminescence, NIH3T3 host cells. T. cruzi beta-gal in NIH3T3, 90 h. inhibition, % (test concentration not listed). 1.4% of 300,000 active;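 active = mean inhibition across valid replicates above about 55%, limit read from the data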;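 note: signal also drops with host cell toxicity which is not excluded here; 0% = plate median of DMSO wells and 100% = zero luminescence signal; higher percent means less beta-gal luminescence so fewer parasites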
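Material: NIH/3T3 host cells with β-galactosidase reporter T. cruzi; Input: 5,000 host fibroblasts per well; Medium: DMEM, 2% fetal bovine serum; Compound: 50 nL DMSO compound solution per well; Schedule: 3 h host attachment, then at least 90 h co-culture; Detection: luminescent β-galactosidase signal after 60 min lysis.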
CSC inhib: cancer stem cell viability inhibitors, primary screen, luminescence; cancer stem cell-like cells viability; inhibition, % at 7.5 µM; 1.1% of 300,000 active; in the data active = inhibition above about 75%; tested in HMLE shEcad cells
* = called active by the depositor; x = no result given. A selection: hits, their analogues and other compounds. The true share with any hit is near 5.3%.

SMILES	Beta cell apopt	Calb FLC	NALP3 yeast inh	Mdm2-MdmX inh	T cruzi repl	CSC inhib
CC1CCCN(CCOCCSc2ccccc2)C1 (stereo not given)	-8	0	19	8	60*	48
CC1=C(CCN2CCN(C3CCCC3)C(CCO)C2)C(C)(C)CCC1 (stereo not given)	5	-45	13	16	30	-2
CCOC(=O)c1cnc2ccc(OCC)cc2c1N1CCN(c2ccccc2OC)CC1	31	14	9	40	57*	34
CC[C@@H]1CC=C[C@H]2[C@H]1C(=O)N(Cc1ccccc1)[C@H]2c1ccc(OC)c(Cl)c1	4	-10	10	38	24	77*
Oc1ccccc1CNc1nccs1	-13	-13	14	-5	-17	3
Cc1ccc(S(=O)(=O)N(C)CC(=O)N2CCN(C(=O)c3ccco3)CC2)cc1	0	2	-5	7	-7	-3
O=C(N/N=C/c1ccc(O)cc1)c1cc(C23CC4CC(CC(C4)C2)C3)[nH]n1	1	10	6	-13	36	80*
Cc1ccc(C2c3sc(=O)[nH]c3SC3C4CC(C5C(=O)N(C(C)C(=O)O)C(=O)C45)C23)cc1 (stereo not given)	-1	2	18	9	-13	-2
O=C(N/N=C/c1ccc(Cl)cc1Cl)Nc1ccccc1	3	117*	25	19	8	30
Nc1cc2c3c(cccc3c1)C(=O)N(CCN1CCCC1)C2=O	75*	-4	x	x	78*	36
CCOc1ccc(CN2CCN(Cc3cccc4c3OCO4)CC2CCO)cc1 (stereo not given)	x	9	7	6	97*	4
Cc1c(C(=O)N2CCN(c3ccccn3)CC2)sc2ncnc(N3CCN(c4ccccc4)CC3)c12	2	11	8	17	26	-7
COc1ccc(C(c2c[nH]c3ccccc23)c2c[nH]c3ccccc23)cc1O	6	-1	-1	10	21	119*
CCCCNc1c(-c2ccc(OC)c(SC(C)CC)c2)nc2cc(C)ccn12 (stereo not given)	x	x	31	19	x	x
CCOC(=O)C1=C(c2ccccc2)N=c2s/c(=C\c3ccco3)c(=O)n2C1c1cccs1 (stereo not given)	x	7	14	11	-5	x
Clc1cccc(N/N=C/c2ccc(N3CCOCC3)cc2)c1	8	-20	9	-4	60*	66
O=[N+]([O-])c1ccccc1S(=O)(=O)n1cnc2ccccc21	-1	6	-10	12	-4	-2
CCC(C)(C)n1nnnc1C(c1cc2ccc(OC)cc2[nH]c1=O)N1CCc2ccccc2C1 (stereo not given)	8	0	-1	10	55*	7
CC(C)(C)c1ccc(/C=C/C(=O)Nc2cccnc2)cc1	-1	8	27	-142	-16	14
O=C(N/N=C/c1cc(Cl)ccc1O)C(=O)Nc1ccccc1OC(F)(F)C(F)F	89*	x	x	x	x	96*
O=C1C=C(Nc2ccc(F)cc2)c2ccccc2C1=O	106*	x	27	44	x	112*
Cc1oc(-c2cccs2)nc1CN1CCN(CCC(C)C)C(CCO)C1 (stereo not given)	0	0	9	2	12	2
Cn1ncc2c(NNC(=O)Cc3ccccc3)ncnc21	-7	-2	5	23	-2	-18
COc1ccc(NC(=O)NNC(=O)COc2ccc3ccccc3c2)cc1	-12	-17	11	6	-7	x
Nc1ncnc2c1ncn2C1CCCO1 (stereo not given)	-2	x	25	-3	x	-14
SMILES	Beta cell apopt	Calb FLC	NALP3 yeast inh	Mdm2-MdmX inh	T cruzi repl	CSC inhib
CCOCCCNS(=O)(=O)c1cc(Br)cc2c1N(C(=O)C1CC1)CC2	-4	0	1	13	6	-13
CCc1ccc(-c2cc(C(=O)N3N=C(C(F)F)CC3(O)C(F)F)c3ccccc3n2)cc1 (stereo not given)	14	25	-18	2	59*	89*
CCOc1cccc(CN2CCCC(N3CCc4cc(OC)c(OC)cc4C3)C2)c1O (stereo not given)	-4	-1	4	12	65*	17
Cc1ccc(NC(=O)CN(c2ccc(Cl)cc2)S(=O)(=O)c2cc([N+](=O)[O-])ccc2Cl)c(C)c1	25	5	18	36	59*	45
CCOC(=O)c1c(NC(=O)C2Cc3ccccc3C(=O)O2)sc2c1CCCC2 (stereo not given)	3	104*	1	34	-4	-10
COc1ccc(CCCc2nc3ccccc3[nH]2)cc1	-2	4	-9	-27	17	-14
CC(=O)Oc1ccc2c(=O)c(-c3ccccc3)c(C)oc2c1	0	-10	8	-5	-8	-11
CCOC(=O)C(C)Oc1cccc2c(=O)n(CC(=O)NCCc3ccccc3)ccc12 (stereo not given)	-1	7	-7	1	-13	12
CNc1ccc(Oc2nc([N+](=O)[O-])nn2C)cc1	3	0	-1	13	69*	-5
CCOc1ccc2nc(N3CCCC(C(=O)NCCCN4CCCCC4)C3)sc2c1 (stereo not given)	2	7	14	-7	19	-13
Cc1ccc2c(c1)nnn2C1CCN(C(=O)c2cccs2)CC1	0	14	-6	-23	5	1
Cc1ccc(S(=O)(=O)NC(=O)c2ccc(-c3ccc(-c4ccccc4)cc3)o2)c(C)c1	1	3	-5	11	-16	82*
COc1ccccc1NC(=S)N(Cc1ccc(C)cc1)Cc1ccccn1	1	7	-8	-21	55*	3
Cc1ccccc1/C=C1\SC(=S)N(/N=C/c2cc([N+](=O)[O-])ccc2O)C1=O	7	85*	43	-11	5	5
O=S(=O)(Nc1c(S(=O)(=O)c2ccccc2)c2nc3ccccc3nc2n1C1CCCCC1)c1ccccc1	2	-2	x	x	0	106*
COc1ccc2oc(C)c(C(=O)c3ccccc3)c2c1	-7	-7	15	1	13	0
Clc1ccc(SCCN2CCNCC2)cc1	-7	-34	21	-8	63*	10
CN(CC(=O)Nc1ccc(S(=O)(=O)N2CCCC2)cc1)Cc1cccc(Cl)c1Cl	0	2	14	10	4	1
COc1ccc(-c2cc(C(=O)N3CCN(c4ccccc4)CC3)c3ccccc3n2)cc1OC	9	-3	19	30	13	-1

Screens from PubChem.
